ChEMBL document CHEMBL3085708, “Identification and profiling of 3,5-dimethyl-isoxazole-4-carboxylic acid [2-methyl-4-((2S,3'S)-2-methyl-[1,3']bipyrrolidinyl-1'-yl)phenyl] amide as histamine H(3) receptor antagonist for the treatment of depression” (Bioorg Med Chem Lett, 2013)
Activity calls are given as the source filed them. The rule behind the calls is not given here.

Tests used:
[1] = tested on: Rattus norvegicus; assay: Antidepression-like activity in rat assessed as decrease in immobility time at 60 mg/kg, po by forced swimming test; assay type: functional, organism-based; set-up: dose 60 mg/kg
How it was run: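 Rat forced-swim test, immobility time as read-out. Test agent given po in MC/0.6% + H2O at 1, 3 and 10 mg/kg; imipramine reference at 60 mg/kg po.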

[2] = Dissociation constant, pKa of the compound; assay type: physicochemical
[3] = biological target: Histamine receptor H3 (Macaca mulatta, UniProt Q865E1); assay: Displacement of [3H]N-alpha-methylhistamine from recombinant rhesus monkey histamine H3 receptor transfected in CHO cells after 1 hr by scintillation counting analysis; assay type: cell-based
Histamine receptor H3, sequence (Q865E1 whole entry): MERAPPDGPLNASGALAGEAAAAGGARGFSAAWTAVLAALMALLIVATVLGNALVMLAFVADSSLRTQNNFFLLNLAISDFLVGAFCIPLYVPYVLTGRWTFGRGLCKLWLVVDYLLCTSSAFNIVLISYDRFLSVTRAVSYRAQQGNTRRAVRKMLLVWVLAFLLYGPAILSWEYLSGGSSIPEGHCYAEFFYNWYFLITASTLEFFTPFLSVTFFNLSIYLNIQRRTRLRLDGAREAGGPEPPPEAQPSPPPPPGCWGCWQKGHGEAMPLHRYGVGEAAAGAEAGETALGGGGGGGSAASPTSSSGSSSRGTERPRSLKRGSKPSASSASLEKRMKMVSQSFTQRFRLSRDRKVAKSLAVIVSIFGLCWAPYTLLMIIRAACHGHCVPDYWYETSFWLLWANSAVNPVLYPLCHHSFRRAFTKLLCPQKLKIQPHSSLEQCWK
How it was run: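 Membranes from CHO cells stably expressing recombinant rhesus monkey H3 receptor; displacement of [3H]N-α-methyl-histamine, reported as Ki.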

Structure (SMILES): CN(C)CCCN1c2ccccc2CCc2ccccc21
- Activity [1]: Active

Structure (SMILES): Cc1cccc(C(=O)Nc2ccc(N3CC[C@H](N4CCC[C@@H]4C)C3)cc2C)n1
- pKa [2]: 10.1
- Ki [3]: 1.4 nM

Structure (SMILES): Cc1nc(N2CC[C@H](N3CCC[C@@H]3C)C2)ccc1NC(=O)c1cccc2ccccc12
- pKa [2]: 9.9

Structure (SMILES): Cc1nc(N2CC[C@H](N3CCC[C@@H]3C)C2)ccc1NS(=O)(=O)c1ccc(F)c(F)c1
- pKa [2]: 10

Structure (SMILES): Cc1nc(N2CC[C@H](N3CCC[C@@H]3C)C2)ccc1NC(=O)c1ccccc1
- pKa [2]: 9.9
- Ki [3]: 3 nM

Structure (SMILES): Cc1cc(N2CC[C@H](N3CCC[C@@H]3C)C2)ccc1NC(=O)c1cc(F)ccc1C
- pKa [2]: 10.1

Structure (SMILES): Cc1cc(C(=O)Nc2ccc(N3CC[C@H](N4CCC[C@@H]4C)C3)cc2C)n[nH]1
- pKa [2]: 12.1

Structure (SMILES): Cc1cc(N2CC[C@H](N3CCC[C@@H]3C)C2)ccc1NC(=O)c1ccoc1
- pKa [2]: 10.1

Structure (SMILES): Cc1nc(N2CC[C@H](N3CCC[C@@H]3C)C2)ccc1NC(=O)Cc1ccccc1
- pKa [2]: 9.9

Structure (SMILES): Cc1cc(C(=O)Nc2ccc(N3CC[C@H](N4CCC[C@@H]4C)C3)cc2C)on1
- pKa [2]: 10.1

Structure (SMILES): Cc1nc(C(=O)Nc2ccc(N3CC[C@H](N4CCC[C@@H]4C)C3)cc2C)co1
- pKa [2]: 10.1

Structure (SMILES): Cc1cc(N2CC[C@H](N3CCC[C@@H]3C)C2)ccc1NC(=O)c1ccco1
- pKa [2]: 10.1

Structure (SMILES): Cc1cc(N2CC[C@H](N3CCC[C@@H]3C)C2)ccc1NC(=O)c1cc(C)n(C)n1
- pKa [2]: 10.1
